According to ChEMBL document CHEMBL1158125, “seco-Cycloartane triterpenes from Gardenia aubryi” (J Nat Prod, 2006):
Counter-ions that a name gives are not always drawn.

Key:
Assay type in all cases: functional, cell-based
PC-3 = assay: Cytotoxicity against human PC-3 cells after 48 hrs by MTT assay; conditions: PC-3, 48 h
How it was run: (§1)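 Cells grown in DMEM with penicillin (100 U/mL), streptomycin (100 μg/mL) and 10% FBS at 37 °C, 5% CO2, and seeded at 5000 cells/well. After 24 h, compounds were added diluted in DMSO and left for 48 h. Medium was then replaced with MTT (1 mg/mL final, serum-free phenol-red-free RPMI) for 4 h. Formazan was dissolved in isopropanol and read at 550 nm (reference 690 nm). IC50 reported.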

HeLa = assay: Cytotoxicity against human HeLa cells after 48 hrs by MTT assay; how it was run: as §1
MCF7 = assay: Cytotoxicity against human MCF7 cells after 48 hrs by MTT assay; conditions: MCF7, 48 h; how it was run: as §1
MDA-MB-231 = assay: Cytotoxicity against human MDA-MB-231 cells after 48 hrs by MTT assay; conditions: MDA-MB-231, 48 h; how it was run: as §1

SMILES	IC50 (PC-3) [µM]	IC50 (HeLa) [µM]	IC50 (MCF7) [µM]	IC50 (MDA-MB-231) [µM]
C=C(CO)[C@@H]1CC[C@H]2[C@]3(CC[C@]4(C)[C@@H]([C@H](C)CCC=C(C)C)CC[C@@]24C)C[C@]13CCC(=O)O [SECAUBRYENOL]	> 100	> 100	> 100	> 100
C=C(CO)[C@@H]1CC[C@H]2[C@]3(CC[C@]4(C)[C@@H]([C@H](C)CC[C@@H](O)C(C)(C)O)CC[C@@]24C)C[C@]13CCC(=O)O [SECAUBRYTRIOL]	> 100	> 100	> 100	> 100
COc1cccc2c1C(=O)c1c(O)c3c(c(O)c1C2=O)C[C@@](O)(C(C)=O)C[C@@H]3O[C@H]1C[C@H](N)[C@H](O)[C@H](C)O1 [DAUNORUBICIN HYDROCHLORIDE]	0.44	0.32	0.22	0.25
C=C1C(=O)O[C@@H]2C[C@@H]3[C@]4(CC[C@]5(C)[C@@H]([C@H](C)CC(=O)C=C(C)C)CC[C@@]35C)C[C@]4(CCC(=O)OC)[C@H]12 [SECAUBRYOLIDE]	35	40	52	21
